16 compounds from ChEMBL document CHEMBL3352392, “Identification of novel thiadiazoloacrylamide analogues as inhibitors of dengue-2 virus NS2B/NS3 protease” (Bioorg Med Chem, 2014) can be followed below.

The inhibition is the relative decrease from the control value, in per cent. The term IC50 denotes the concentration at which inhibition is half-maximal. Read a high IC50 as weaker potency in that assay. One may read the Kd as the free concentration of one partner at which half of the binding sites on the other are occupied at equilibrium, for simple one-to-one binding.

Calls of active or inactive are those of the source. No cut-off for these calls is given here.

The target of experiment [1] is Genome polyprotein (dengue virus type 2) (UniProt P12823). Put plainly: Inhibition of Dengue virus 2 NS2B/NS3 protease using Bz-Nle-Lys-Arg-Arg-AMC as substrate preincubated at 20 uM for 30 mins before substrate addition by fluorescence assay. In a few lines: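 E. coli BL21-expressed DENV2 NS2B-NS3pro, 200 nM, with compound at 20 µM in 50 mM Tris-HCl pH 8.5, 10 mM NaCl, 20% glycerol, 1 mM CHAPS, 37 °C for 30 min. Bz-Nle-Lys-Arg-Arg-AMC added to start. Fluorescence read every 10 s for 5 min (ex 380/em 460 nm). Inhibition rate from maximum reaction rate with versus without compound. Aprotinin 1 µM as positive control.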

The target in experiment [2] is T1, Genome polyprotein (dengue virus type 2, UniProt P12823). Description: Inhibition of Dengue virus 2 NS2B/NS3 protease using Bz-Nle-Lys-Arg-Arg-AMC as substrate preincubated for 30 mins before substrate addition by fluorescence assay. A digest of the protocol:
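Purified DENV2 NS2B-NS3pro (200 nM; E. coli BL21) mixed with compound at eleven levels, 0.1 nM–200 µM, in pH 8.5 Tris-HCl buffer with 10 mM NaCl, 20% glycerol, 1 mM CHAPS. Preincubated 30 min at 37 °C, then Bz-Nle-Lys-Arg-Arg-AMC added. AMC fluorescence (380/460 nm) followed every 10 s over 5 min. IC50 from the concentration series.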

Experiment [3] concerns the target T1, Genome polyprotein. Put plainly: (§1) Binding affinity to Dengue virus 2 NS2B/NS3 protease by SPR assay. A digest of the protocol:
(§2)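 DENV2 NS2B/NS3pro purified from E. coli BL21 and amine-coupled onto a CM5 chip in 10 mM sodium acetate, pH 3.95. Compounds serially diluted in HBS (0.01 M HEPES, 0.15 M NaCl, 3 mM EDTA, 0.005% P20, pH 7.4). Biacore 3000 SPR gave the equilibrium KD.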
Background: Surface plasmon resonance follows binding to a sensor surface in real time, without labels.

Experiment [4] has as its target Genome polyprotein (dengue virus type 2) (UniProt P12823). The description is as §1. A digest of the protocol: as §2

Regarding `N#C/C(=C\c1cn(Cc2ccccc2F)c2ccccc12)C(=O)Nc1nnc(SCc2ccccc2)s1`, the inhibition in experiment [1] was 88.9%. Half-maximal inhibition against Genome polyprotein [2] (IC50) was put at 3.58 µM. With `N#C/C(=C\c1cn(Cc2ccc(F)cc2)c2ccccc12)C(=O)Nc1nnc(SCc2ccccc2)s1`, the inhibition in experiment [1] was 86.5%. The compound further yielded an IC50 at Genome polyprotein [2] of 2.24 µM. Also, the Kd at Genome polyprotein [3] is 2.07 µM.

`N#C/C(=C\c1cn(Cc2ccccc2)c2ccccc12)C(=O)Nc1nnc(SCc2ccc(F)cc2)s1` returned an inhibition in experiment [1] of 83.4%. This compound returned an IC50 at Genome polyprotein [2] of 3.72 µM. The compound `COc1ccc(CSc2nnc(NC(=O)/C(C#N)=C/c3cn(Cc4ccccc4)c4ccccc34)s2)cc1` gave an inhibition in experiment [1] of 76.3%. At Genome polyprotein [2], this compound returned an IC50 of 3.44 µM. Turning to `Cc1ccccc1CSc1nnc(NC(=O)/C(C#N)=C/c2cn(Cc3ccccc3)c3ccccc23)s1`, the inhibition in experiment [1] amounted to 69.4%. For the compound `N#C/C(=C\c1cn(Cc2ccccc2)c2ccccc12)C(=O)Nc1nnc(SCc2ccc(Br)cc2)s1`, the inhibition in experiment [1] was 65.8%. Still for that read-out and setting: under `N#C/C(=C\c1cn(Cc2ccccc2)c2ccccc12)C(=O)Nc1nnc(SCc2ccc(Cl)cc2)s1` stands 63.4%; under `N#C/C(=C\c1cn(Cc2ccccc2)c2ccccc12)C(=O)Nc1nnc(SCc2ccccc2Cl)s1`, 63.5%. For `N=C1/C(=C/c2cn(Cc3ccccc3)c3ccccc23)C(=O)N=C2SC(SCc3ccccc3)=NN12`, the inhibition in experiment [1] amounted to 72%. The compound also gave an IC50 against Genome polyprotein [2] of 6.09 µM.

In experiment [1], `N#C/C(=C\c1cn(Cc2ccccc2)c2ccccc12)C(=O)Nc1nnc(SCc2ccccc2)s1` showed an inhibition of 79%. Besides, on Genome polyprotein [2], the IC50 turned out to be 4.44 µM. Moreover, binding on Genome polyprotein [3] was put at a Kd of 3.59 µM. As to `O=C(/C=C/c1cn(Cc2ccccc2)c2ccccc12)Nc1nnc(C(F)(F)F)s1`, the outcome in experiment [4] was inactive. `N#C/C(=C\c1cn(Cc2ccccc2C#N)c2ccccc12)C(=O)Nc1nnc(SCc2ccccc2)s1` displayed an inhibition in experiment [1] of 85.8%. The compound also gave an IC50 against Genome polyprotein [2] of 2.86 µM. In experiment [1], `N#C/C(=C\c1cn(Cc2ccc(C(F)(F)F)cc2C(F)(F)F)c2ccccc12)C(=O)Nc1nnc(SCc2ccccc2)s1` had an inhibition of 54.1%. Same read-out and setting: under `N#C/C(=C\c1cn(Cc2ccc(C(F)(F)F)cc2)c2ccccc12)C(=O)Nc1nnc(SCc2ccccc2)s1` stands 45.9%.

Compound `N#C/C(=C\c1cn(Cc2ccccc2)c2ccccc12)C(=O)Nc1nnc(C(F)(F)F)s1` yielded an inhibition in experiment [1] of 76%. The same compound had an IC50 against Genome polyprotein [2] of 10.1 µM. In addition, binding on Genome polyprotein [3] was characterised by a dissociation constant (Kd) of 9.27 µM. On to `N#C/C(=C\c1cn(Cc2ccccc2)c2ccccc12)C(=O)Nc1nnc(SCc2cccc3ccccc23)s1`, for which the inhibition in experiment [1] was determined as 50%.
